Inhibition in vivo, inhibition and EC50 data for 18 compounds are collected here from ChEMBL document CHEMBL1142330, “Omega-(2-Naphthyloxy) amino alkanes as a novel class of anti-hyperglycemic and lipid lowering agents” (Bioorg Med Chem, 2008).

pEC50: −log10 of the molar value.

For assay [1], the system named is Rattus norvegicus. Briefly: Inhibition of phospholipids level in triton treated Charles Foster rat at 100 mg/kg, po. Format: functional. Summed up:
(§1)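 Male Charles Foster rats (200–225 g) were used, six per group. They received Triton WR-1339 200 mg/kg i.p. together with oral compound at 100 mg/kg in 2% aqueous gum acacia, over 18 h; vehicle controls were included. Rats were then fasted overnight and bled retro-orbitally. Serum total cholesterol, phospholipids and triglyceride were assayed.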

The test system of assay [2] is Rattus norvegicus. Briefly: Inhibition of triglyceride level in triton treated Charles Foster rat at 100 mg/kg, po. Format: functional. Summed up: as §1
For assay [3], the system named is Rattus norvegicus. Description: Antidiabetic activity in sucrose loaded albino Sprague-Dawley rat model assessed as decrease in blood glucose level at 100 mg/kg, po. Format: functional. An outline of the steps:
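Male Sprague–Dawley rats were fasted overnight and used in groups of five. Baseline blood was taken, then test sample was gavaged at 100 mg/kg. A sucrose load of […] followed 30 min later.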

Assay [4] concerns Rattus norvegicus. Description: Inhibition of cholesterol level in triton treated Charles Foster rat at 100 mg/kg, po. Type of assay: functional. Summed up: as §1
The test system of assay [5] is Rattus norvegicus. Description: Antidiabetic activity in glucose loaded albino Sprague-Dawley rat model assessed as decrease in blood glucose level at 100 mg/kg, po. Type of assay: functional. Summed up:
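Rats in groups of five were bled at baseline, then gavaged with test sample at 100 mg/kg. A glucose load of 2 g/kg was given 30 min later. Blood was collected at 30, 60, 90 and 120 min.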

Assay [6] has as its target T1, Peroxisome proliferator-activated receptor delta (Homo sapiens) (UniProt Q03181).
T1 sequence (whole entry): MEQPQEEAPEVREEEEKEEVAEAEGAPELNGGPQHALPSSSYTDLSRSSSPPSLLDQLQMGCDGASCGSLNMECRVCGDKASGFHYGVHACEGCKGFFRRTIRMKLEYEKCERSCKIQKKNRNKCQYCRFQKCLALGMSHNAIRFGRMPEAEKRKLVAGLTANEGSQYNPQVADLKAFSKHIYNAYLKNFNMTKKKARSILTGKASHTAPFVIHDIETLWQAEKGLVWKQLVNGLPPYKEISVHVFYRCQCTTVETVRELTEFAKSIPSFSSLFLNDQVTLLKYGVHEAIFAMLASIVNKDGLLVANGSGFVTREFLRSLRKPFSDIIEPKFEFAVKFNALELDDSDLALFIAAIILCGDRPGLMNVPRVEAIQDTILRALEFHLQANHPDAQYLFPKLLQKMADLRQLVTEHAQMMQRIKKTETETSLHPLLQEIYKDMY
Description: Inhibition of PPARdelta at 3 uM.

Assay [7] concerns the target T2, Peroxisome proliferator-activated receptor alpha (Homo sapiens) (UniProt Q07869).
T2 sequence (whole entry): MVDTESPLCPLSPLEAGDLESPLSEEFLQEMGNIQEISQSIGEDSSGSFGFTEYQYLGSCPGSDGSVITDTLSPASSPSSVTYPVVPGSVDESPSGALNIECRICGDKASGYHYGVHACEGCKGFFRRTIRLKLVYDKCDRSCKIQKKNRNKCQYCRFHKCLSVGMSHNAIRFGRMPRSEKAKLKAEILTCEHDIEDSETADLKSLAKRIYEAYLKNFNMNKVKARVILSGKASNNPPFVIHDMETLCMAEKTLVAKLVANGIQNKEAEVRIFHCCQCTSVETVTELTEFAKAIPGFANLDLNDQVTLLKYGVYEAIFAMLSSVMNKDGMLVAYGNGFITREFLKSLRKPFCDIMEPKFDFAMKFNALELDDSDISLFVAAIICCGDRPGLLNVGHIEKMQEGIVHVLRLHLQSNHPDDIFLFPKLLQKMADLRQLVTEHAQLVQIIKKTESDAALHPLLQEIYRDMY
Description: Inhibition of PPARalpha at 50 uM.

Assay [8] has as its system Rattus norvegicus. Briefly: Antidiabetic activity in streptozotocin-induced diabetic albino Sprague-Dawley rat model assessed as decrease in blood glucose level at 100 mg/kg, po. Format: functional. An outline of the steps:
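Overnight-fasted rats received streptozotocin 60 mg/kg i.p. in 100 mM citrate buffer, pH 4.5. After 48 h, animals with glucometer glucose of 200–400 mg/dl were grouped (n=6). Sample in 1% gum acacia was given orally at 100 mg/kg; controls received vehicle.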

Assay [9] deals with Mus musculus. Briefly: Antidiabetic activity in db/db mouse at 100 mg/kg after 24 hrs on day 3. Format: functional.
In assay [10] the test system is Syrian golden hamster. Briefly: Inhibition of glucose level in Syrian golden hamster at 300 umol/kg after 10 days. Format: functional. The note with it: Mesocricetus auratus, 240 h.
The test system of assay [11] is Rattus norvegicus. Description: Antidiabetic activity in sucrose challenged streptozotocin-induced diabetic albino Sprague-Dawley rat model assessed as decrease in blood glucose level at 100 mg/kg, po. Format: functional. Summed up: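 Diabetes was induced in overnight-fasted rats with streptozotocin 60 mg/kg i.p. in 100 mM citrate buffer, pH 4.5. Rats with glucose of 150–250 mg/dl at 48 h were selected. A sucrose load of 2.5 g/kg was given 30 min after oral dosing. Glucose was measured at 30–300 min and 24 h. Food was withheld, water allowed.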

Assay [12] deals with Syrian golden hamster. Description: Inhibition of triglyceride level in Syrian golden hamster at 300 umol/kg after 10 days. The note with it: Mesocricetus auratus, 240 h. Format: functional.
For assay [13], the system named is Syrian golden hamster. Description: Inhibition of HDL level in Syrian golden hamster at 300 umol/kg after 10 days. Type of assay: functional. The note with it: Mesocricetus auratus, 240 h.
For assay [14], the system named is Syrian golden hamster. Briefly: Inhibition of glycerol level in Syrian golden hamster at 300 umol/kg after 10 days. Type of assay: functional. The following applies: Mesocricetus auratus, 240 h.
The test system of assay [15] is Mus musculus. Description: Antidiabetic activity in db/db mouse at 100 mg/kg after 5 hrs on day 3. Type of assay: functional.
The test system of assay [16] is Syrian golden hamster. Briefly: Inhibition of cholesterol level in Syrian golden hamster at 300 umol/kg after 10 days. Type of assay: functional. The note with it: Mesocricetus auratus, 240 h.
Assay [17] addresses T3, Peroxisome proliferator-activated receptor gamma (Homo sapiens, UniProt P37231).
T3 sequence (P37231 whole entry): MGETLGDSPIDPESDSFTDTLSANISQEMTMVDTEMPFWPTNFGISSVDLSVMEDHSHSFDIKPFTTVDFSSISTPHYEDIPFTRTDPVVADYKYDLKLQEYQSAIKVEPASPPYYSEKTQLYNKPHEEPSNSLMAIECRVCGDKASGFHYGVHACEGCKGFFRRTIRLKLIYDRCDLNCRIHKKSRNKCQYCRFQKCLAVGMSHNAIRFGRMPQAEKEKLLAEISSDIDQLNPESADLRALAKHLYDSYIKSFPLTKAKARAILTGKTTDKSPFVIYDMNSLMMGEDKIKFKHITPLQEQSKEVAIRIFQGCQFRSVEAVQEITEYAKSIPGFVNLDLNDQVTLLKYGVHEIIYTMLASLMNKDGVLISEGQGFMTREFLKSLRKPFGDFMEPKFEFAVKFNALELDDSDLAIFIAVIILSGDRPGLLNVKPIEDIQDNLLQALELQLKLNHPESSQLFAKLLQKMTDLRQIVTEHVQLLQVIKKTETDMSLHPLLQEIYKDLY
Description: Binding affinity at PPARgamma.

Consider `Cc1ccc(NCCOc2ccc3ccccc3c2)cc1`, for which the inhibition in vivo at 100 mg/kg was determined as 30% in assay [1]; 18% in assay [2]; 6.99% in assay [3]; 27% in assay [4]; 2.45% in assay [5].
Take `CCCCCCCCNCCCOc1ccc2ccccc2c1`: the inhibition in vivo at 100 mg/kg was found to be 32% in assay [3] and 17% in assay [5]. Besides, the inhibition came out at 7.9% in [6] and 11.4% in assay [7].
As for `COc1cccc(CNCCCOc2ccc3ccccc3c2)c1`, the inhibition in vivo at 100 mg/kg in assay [1] is 22%; in [2] it was 22%; in assay [3] it was 8.3%; in [4], 14%; in assay [5] it was 1.23%.
On to `COc1ccc(NCCCCOc2ccc3ccccc3c2)cc1`, for which the inhibition in vivo at 100 mg/kg in assay [1] amounted to 36%; in assay [2], 22%; in [3], 5.09%; in assay [4], 24%; in [5], 3.89%. The values for the inhibition in assay [6] and in [7] were 16.3% and 18.3%, respectively.
For `CCO[C@@H](Cc1ccc(OCCc2ccc(OS(C)(=O)=O)cc2)cc1)C(=O)O`, the inhibition in [7] amounted to 55.5%.
Take `COc1ccc(N(C)CCCOc2ccc3ccccc3c2)cc1`: the inhibition in vivo at 100 mg/kg turned out to be 19% in [1]; 15% in [2]; 14.5% in assay [3]; 11% in [4]; 8.2% in [5]. Besides, the figures for the inhibition in assay [6] and in assay [7] were 19.3% and 22.5%, respectively.
In the case of `Cc1ccc(S(=O)(=O)NC(=O)NN2CC3CCCC3C2)cc1` (stereo not given) [GLICLAZIDE], the inhibition in vivo at 100 mg/kg in [3] came to 44.8%; in assay [8], 27.7%.
`c1ccc(CNCCCOc2ccc3ccccc3c2)cc1`: the figures for the inhibition in vivo at 100 mg/kg in assay [3] and in assay [5] were 40.5% and 13.8%, respectively. The inhibition in assay [6] is 29.1%; in assay [7] it was 28.4%.
As to `C/C=C1\C(=O)C[C@H]2[C@@H]3CCC4=CC(=O)CC[C@]4(C)[C@H]3CC[C@]12C` [GUGGULSTERONE], the inhibition in vivo at 100 mg/kg amounted to 33% in assay [1], 30% in [2] and 34% in assay [4].
For the compound `COc1ccc(NCCOc2ccc3ccccc3c2)cc1`, the inhibition in vivo at 100 mg/kg turned out to be 19.4% in [3] and 10.6% in [5]. Moreover, the inhibition came out at 24.6% in assay [6] and 22.2% in [7].
As to `c1ccc(CNCCOc2ccc3ccccc3c2)cc1`, the inhibition in vivo at 100 mg/kg came out at 34% in [1]; 37% in assay [2]; 11.6% in assay [9]; 64% in [3]; 69.5% in assay [11]; 13% in [8]. The inhibition in vivo at 100 mg/kg in assay [4] turned out to be 31%; in assay [15], 7%; in assay [5], 37.6%. In addition, the inhibition came out at 31.3% in assay [6] and 36.2% in [7]. Further, the inhibition in vivo at 300 µmol/kg in [10] amounted to 9.5%; in assay [12] it was 37%; in assay [13], 13%; in [14], 10%; in assay [16], 14%. This compound also showed a pEC50 in assay [17] of 6.40.
For the compound `CCCN(CCCOc1ccc2ccccc2c1)c1ccc(OC)cc1`, the inhibition in vivo at 100 mg/kg came to 27% in assay [1]; 12% in assay [2]; 37.2% in assay [3]; 14% in [4]; 11.6% in assay [5]. The values for the inhibition in [6] and in [7] were 9.6% and 10.9%, respectively.
On to `c1ccc(CNCCCCOc2ccc3ccccc3c2)cc1`, for which the inhibition in vivo at 100 mg/kg was found to be 18% in assay [1]; 5% in assay [2]; 16% in assay [3]; 10.1% in assay [4]; 8.89% in [5]. The inhibition in [6] came out at 22.4%; in assay [7] it was 21.3%.
For `COc1ccc(N(CCCOc2ccc3ccccc3c2)CC(=O)O)cc1`, the inhibition in vivo at 100 mg/kg came out at 16.9% in assay [1]; 13% in [2]; 21.5% in [3]; 23.8% in assay [4]; 15.5% in [5]. The inhibition was determined as 20.2% in assay [6] and 25.4% in assay [7]. Besides, the inhibition in vivo at 300 µmol/kg in [10] amounted to 22%; in assay [12], 44%; in assay [13] it was 11%; in assay [14], 23%; in assay [16], 21%.
Regarding `COc1ccc(Cl)cc1C(=O)NCCc1ccc(S(=O)(=O)NC(=O)NC2CCCCC2)cc1` [GLYBURIDE], the inhibition in vivo at 100 mg/kg was determined as 33.9% in [3] and 32.8% in assay [8].
In the case of `CCCCN(CCCOc1ccc2ccccc2c1)c1ccc(OC)cc1`, the inhibition in vivo at 100 mg/kg in assay [1] stood at 25%; in assay [2] it was 17%; in [3], 4.4%; in [4], 15%; in assay [5], 13.5%. The inhibition in assay [6] came out at 8.4%; in assay [7] it was 8.5%.
Take `Cc1ccc(NCCCCOc2ccc3ccccc3c2)cc1`: the figures for the inhibition in vivo at 100 mg/kg in assay [3] and in assay [5] were 6.9% and 3.21%, respectively.
Take `CCN(CCCOc1ccc2ccccc2c1)c1ccc(OC)cc1`: the inhibition in vivo at 100 mg/kg in assay [3] amounted to 13.5%; in assay [5] it was 6.88%. Besides, the inhibition turned out to be 17.3% in assay [6] and 20.3% in assay [7].
